Calls of active or inactive are those of the source. The calls are words filed in the database; no cut-off is given here.
What was measured:
K562 = experiment: Induction of DNA double strand breaks in human K562 cells assessed as increase in gamma-H2AX level at 25 uM after 4 hrs by chemiluminescence analysis; format: functional, cell-based
How it was run: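 K562 cells (3.4 × 10^5/mL) exposed 4 h at 37 °C to 25 µM drug or DMSO. Lysed in Tris pH 6.7/SDS buffer; 50 µg protein on 14% SDS-PAGE, PVDF blot. Rabbit anti-γH2AX (1:1000, overnight), GAPDH loading control, HRP secondary. Chemiluminescence imaged by CCD.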

HCT-15 = experiment: Cytotoxicity against human HCT15 cells assessed as cell growth at 50 uM by SRB assay; format: functional; settings: read-out: Activity
How it was run: (§1)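 Measured in the NCI-60 human tumour cell line panel using five-dose testing. Growth was recorded at each dose for each cell line, and a GI50 was derived for each line.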

SW-620 = experiment: Cytotoxicity against human SW620 cells assessed as cell growth at 50 uM by SRB assay; format: functional; settings: read-out: Activity
SF-268 [1] = experiment: Cytotoxicity against human SF268 cells assessed as cell growth at 50 uM by SRB assay; format: functional; settings: read-out: Activity
SK-MEL-5 [2] = experiment: Cytotoxicity against human SK-MEL-5 cells assessed as cell growth at 50 uM by SRB assay; format: functional; settings: read-out: Activity
OVCAR-5 [3] = experiment: Cytotoxicity against human OVCAR5 cells assessed as cell growth at 50 uM by SRB assay; format: functional; settings: read-out: Activity
PC-3 [4] = experiment: Cytotoxicity against human PC3 cells assessed as cell growth at 50 uM by SRB assay; format: functional; settings: read-out: Activity
T47D = experiment: Cytotoxicity against human T47D cells assessed as cell growth at 50 uM by SRB assay; format: functional; settings: read-out: Activity
HL-60(TB) = experiment: Cytotoxicity against human HL-60(TB) cells by SRB assay; format: functional; how it was run: as §1
SR = experiment: Cytotoxicity against human SR cells by SRB assay; format: functional
How it was run: (§2)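 NCI-60 panel screen; 5-dose testing giving GI50 per cell line, plus a single 10 µM one-dose test. Method details not given beyond the NCI screen.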

SNB-19 = experiment: Cytotoxicity against human SNB19 cells by SRB assay; format: functional; how it was run: as §2
OVCAR-5 [5] = experiment: Cytotoxicity against human OVCAR5 cells by SRB assay; format: functional; how it was run: as §2
PC-3 [6] = experiment: Cytotoxicity against human PC3 cells by SRB assay; format: functional; how it was run: as §2
MOLT-4 = experiment: Cytotoxicity against human MOLT4 cells assessed as cell growth at 0.005 uM by SRB assay; format: functional; settings: read-out: Activity
SF-295 [7] = experiment: Cytotoxicity against human SF295 cells assessed as cell growth at 0.005 uM by SRB assay; format: functional; settings: read-out: Activity
MDA-MB-435 = experiment: Cytotoxicity against human MDA-MB-435 cells assessed as cell growth at 0.005 uM by SRB assay; format: functional; settings: read-out: Activity
ACHN [8] = experiment: Cytotoxicity against human ACHN cells assessed as cell growth at 0.005 uM by SRB assay; format: functional; settings: read-out: Activity
A549 = experiment: Cytotoxicity against human A549/ATCC cells assessed as cell growth at 0.05 uM by SRB assay; format: functional; settings: read-out: Activity
NCI-H226 [9] = experiment: Cytotoxicity against human NCI-H226 cells assessed as cell growth at 0.05 uM by SRB assay; format: functional; settings: read-out: Activity
SF-295 [10] = experiment: Cytotoxicity against human SF295 cells assessed as cell growth at 0.05 uM by SRB assay; format: functional; settings: read-out: Activity
SK-MEL-2 = experiment: Cytotoxicity against human SK-MEL-2 cells assessed as cell growth at 0.05 uM by SRB assay; format: functional; settings: read-out: Activity
SK-MEL-5 [11] = experiment: Cytotoxicity against human SK-MEL-5 cells assessed as cell growth at 0.05 uM by SRB assay; format: functional; settings: read-out: Activity
OVCAR-8 = experiment: Cytotoxicity against human OVCAR8 cells assessed as cell growth at 0.05 uM by SRB assay; format: functional; settings: read-out: Activity
SK-OV-3 = experiment: Cytotoxicity against human SKOV3 cells assessed as cell growth at 0.05 uM by SRB assay; format: functional; settings: read-out: Activity
A498 [12] = experiment: Cytotoxicity against human A498 cells assessed as cell growth at 0.05 uM by SRB assay; format: functional; settings: read-out: Activity
SF-268 [13] = experiment: Cytotoxicity against human SF268 cells assessed as cell growth at 0.5 uM by SRB assay; format: functional; settings: read-out: Activity
UACC-257 = experiment: Cytotoxicity against human UACC257 cells assessed as cell growth at 0.5 uM by SRB assay; format: functional; settings: read-out: Activity
A498 [14] = experiment: Cytotoxicity against human A498 cells assessed as cell growth at 0.5 uM by SRB assay; format: functional; settings: read-out: Activity
ACHN [15] = experiment: Cytotoxicity against human ACHN cells assessed as cell growth at 0.5 uM by SRB assay; format: functional; settings: read-out: Activity
HOP-62 = experiment: Cytotoxicity against human HOP62 cells assessed as cell growth at 5 uM by SRB assay; format: functional; settings: read-out: Activity; how it was run: as §1
NCI-H460 = experiment: Cytotoxicity against human NCI-H460 cells assessed as cell growth at 5 uM by SRB assay; format: functional; settings: read-out: Activity
U-251 = experiment: Cytotoxicity against human U251 cells assessed as cell growth at 5 uM by SRB assay; format: functional; settings: read-out: Activity
IGROV-1 = experiment: Cytotoxicity against human IGROV1 cells assessed as cell growth at 5 uM by SRB assay; format: functional; settings: read-out: Activity
A498 [16] = experiment: Cytotoxicity against human A498 cells assessed as cell growth at 5 uM by SRB assay; format: functional; settings: read-out: Activity
CAKI-1 = experiment: Cytotoxicity against human Caki1 cells assessed as cell growth at 5 uM by SRB assay; format: functional; settings: read-out: Activity
MCF7 = experiment: Cytotoxicity against human MCF7 cells assessed as cell growth at 5 uM by SRB assay; format: functional; settings: read-out: Activity
HOP-92 = experiment: Cytotoxicity against human HOP92 cells assessed as cell growth at 50 uM by SRB assay; format: functional; settings: read-out: Activity; how it was run: as §1
NCI-H226 [17] = experiment: Cytotoxicity against human NCI-H226 cells assessed as cell growth at 50 uM by SRB assay; format: functional; settings: read-out: Activity
NCI-H322M = experiment: Cytotoxicity against human NCI-H322M cells assessed as cell growth at 50 uM by SRB assay; format: functional; settings: read-out: Activity
COLO 205 = experiment: Cytotoxicity against human COLO205 cells assessed as cell growth at 50 uM by SRB assay; format: functional; settings: read-out: Activity
HCC 2998 = experiment: Cytotoxicity against human HCC2998 cells assessed as cell growth at 50 uM by SRB assay; format: functional; settings: read-out: Activity; how it was run: as §1
[18] = read-out: LC50 (the source's name)
[19] = read-out: pLC50 (the source's name) (converted)

COc1cc([C@@H]2c3cc4c(cc3[C@@H](NC(=O)CN3CCN(CCCCCCN5CCN(CC(=O)N[C@@H]6c7cc8c(cc7[C@@H](c7cc(OC)c(O)c(OC)c7)[C@H]7C(=O)OC[C@@H]76)OCO8)CC5)CC3)[C@H]3COC(=O)[C@H]23)OCO4)cc(OC)c1O
Activity (K562): Active
growth at 50 µM (HCT-15): 60%
growth at 50 µM (SW-620): 4%
growth at 50 µM (SF-268 [1]): 10%
growth at 50 µM (SK-MEL-5 [2]): 9%
growth at 50 µM (OVCAR-5 [3]): 10%
growth at 50 µM (PC-3 [4]): 25%
growth at 50 µM (T47D): 2%
GI50 (HL-60(TB); read-out: GI50): 0.772 µM
CC50 (HL-60(TB); [18]): > 50 µM
TGI (HL-60(TB); read-out: TGI): 33.8 µM
GI50 (HL-60(TB); read-out: pGI50 (converted)): 0.776 µM
CC50 (HL-60(TB); [19]): > 50.1 µM
TGI (HL-60(TB); read-out: pTGI (converted)): 33.9 µM
GI50 (SR; read-out: GI50): 0.106 µM
CC50 (SR; [18]): > 50 µM
TGI (SR; read-out: TGI): > 50 µM
GI50 (SR; read-out: pGI50 (converted)): 0.105 µM
CC50 (SR; [19]): > 50.1 µM
TGI (SR; read-out: pTGI (converted)): > 50.1 µM
GI50 (SNB-19; read-out: GI50): 1.03 µM
CC50 (SNB-19; [18]): > 50 µM
TGI (SNB-19; read-out: TGI): > 50 µM
GI50 (SNB-19; read-out: pGI50 (converted)): 1.02 µM
CC50 (SNB-19; [19]): > 50.1 µM
TGI (SNB-19; read-out: pTGI (converted)): > 50.1 µM
GI50 (OVCAR-5 [5]; read-out: GI50): 7.24 µM
CC50 (OVCAR-5 [5]; [18]): > 50 µM
TGI (OVCAR-5 [5]; read-out: TGI): > 50 µM
GI50 (OVCAR-5 [5]; read-out: pGI50 (converted)): 7.24 µM
CC50 (OVCAR-5 [5]; [19]): > 50.1 µM
TGI (OVCAR-5 [5]; read-out: pTGI (converted)): > 50.1 µM
GI50 (PC-3 [6]; read-out: GI50): 6.87 µM
CC50 (PC-3 [6]; [18]): > 50 µM
TGI (PC-3 [6]; read-out: TGI): > 50 µM
GI50 (PC-3 [6]; read-out: pGI50 (converted)): 6.92 µM
CC50 (PC-3 [6]; [19]): > 50.1 µM
TGI (PC-3 [6]; read-out: pTGI (converted)): > 50.1 µM
growth at 0.005 µM (MOLT-4): 108%
growth at 0.005 µM (SF-295 [7]): 90%
growth at 0.005 µM (MDA-MB-435): 91%
growth at 0.005 µM (ACHN [8]): 94%
growth at 0.05 µM (A549): 89%
growth at 0.05 µM (NCI-H226 [9]): 87%
growth at 0.05 µM (SF-295 [10]): 93%
growth at 0.05 µM (SK-MEL-2): 100%
growth at 0.05 µM (SK-MEL-5 [11]): 93%
growth at 0.05 µM (OVCAR-8): 108%
growth at 0.05 µM (SK-OV-3): 107%
growth at 0.05 µM (A498 [12]): 96%
growth at 0.5 µM (SF-268 [13]): 74%
growth at 0.5 µM (UACC-257): 108%
growth at 0.5 µM (A498 [14]): 78%
growth at 0.5 µM (ACHN [15]): 95%
growth at 5 µM (HOP-62): 42%
growth at 5 µM (NCI-H460): 11%
growth at 5 µM (U-251): 23%
growth at 5 µM (IGROV-1): 74%
growth at 5 µM (A498 [16]): 54%
growth at 5 µM (CAKI-1): 80%
growth at 5 µM (MCF7): 12%
growth at 50 µM (HOP-92): 14%
growth at 50 µM (NCI-H226 [17]): -2%
growth at 50 µM (NCI-H322M): 37%
growth at 50 µM (COLO 205): -3%
growth at 50 µM (HCC 2998): -10%
